Paper PMC9102048 (RSC Advances, 2022)
Read-outs that look alike come from different tables or passages of the source.

How the values were obtained:
[1] = tested on: NIH3T3 cells; assay: CCK8 anti-proliferative assay, mouse fibroblast cell line; format: cell-based; conditions: for IC50: CCK8; for inhibition at 500 µM: NIH3T3, read-out: Inhibition% @ 0.5 mM; for inhibition at 1000 µM: NIH3T3, read-out: Inhibition% @ 1 mM; for proliferation (fixed cell morphology): NHI3T3, 0.050 mM for 24 h
How it was run: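 NIH3T3 cells in F12K/DMEM with 10% heat-inactivated FBS and penicillin/streptomycin. Log-phase cells seeded at 5 × 10^3 cells/well for 24 h, then exposed to a range of test-compound concentrations for 72 h. Single-point inhibition taken at 1 mM and 0.5 mM. CCK8 added for 1–4 h; absorbance read at 450 nm. IC50 by curve fitting; mean (±SD) of ≥3 independent determinations.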

[2] = tested on: NHI3T3 cells; assay: Transwell / cell migration assay; format: cell-based, mouse
[3] = Solubility in water; format: physicochemical; conditions: compared with 11a and 11b
[4] = tested on: HFL1; assay: CCK8 antiproliferative assay, human fibroblast cell line; format: cell-based; conditions: for proliferation (fixed cell morphology): HFL1, 0.050 mM for 24 h; for IC50: Homo sapiens, HFL1
How it was run: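 HFL1 human fibroblasts grown in F12K/DMEM with 10% heat-inactivated FBS and penicillin/streptomycin. Cells treated with test compound for 48 h, and viability read by CCK8 absorbance at 450 nm. Curve fitting gave IC50. For morphology, cells were treated for 24 h, fixed, and imaged by light microscopy with a 10× objective.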

[5] = tested on: NIH3T3 cells; conditions: pirfenidone, reported in the literature; cited from earlier work
[6] = clinical trials, after administration of pirfenidone; cited from earlier work
[7] = tested on: KM mice; assay: Acute toxicity experiment and histopathologic examination; format: in vivo; conditions: caudal vein injection, 100/150/300 mg kg^−1
[8] = tested on: E-cadherin; assay: Immunofluorescence, E-cadherin expression; format: cell-based, mouse; conditions: NHI3T3 cells, TGF-β1 (10 ng mL^−1) and 9d (50 μM)
[9] = tested on: α-SMA; assay: Immunofluorescence, α-SMA expression; format: cell-based, mouse; conditions: NHI3T3 cells, TGF-β1 (10 ng mL^−1) and 9d (50 μM)
How it was run: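 NIH3T3 cells grown on coverslips and co-treated with TGF-β1 (10 ng mL−1) and test compound (50 μM) for 24 h. Fixed in 4% paraformaldehyde, then incubated with primary anti-α-SMA overnight at 4 °C. Detected with FITC-conjugated anti-rabbit IgG; nuclei stained with DAPI. Imaged by confocal microscopy; two technical replicates, three biological repeats.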

[10] = Mus musculus, NIH3T3, NIH3T3 cells
[11] = Mus musculus, NIH3T3, NIH3T3 cells, averages ±SD of at least three determinations

Row | Compound | IC50 [1, 11] [µM] | inhibition at 500 µM ([1]; Mus musculus) [%] | inhibition at 1000 µM ([1]; Mus musculus) [%] | other results
1 | Cc1ccc(=O)n(-c2ccc(NC(=O)[C@@H](C)N(C)C)cc2)c1 [Compound 5c, (R)-2-(Dimethylamino)-N-(4-(5-methyl-2-oxopyridin-1(2H)-yl)phenyl)propanamide] | 490.2 ± 2.7 | 26.8 | 52.9 | IC50 [1, 10]: 490 µM
2 | CC(=O)Nc1ccc(Cn2cc(C(F)(F)F)ccc2=O)cc1 [Compound 9a, N-(4-((2-oxo-5-(Trifluoromethyl)pyridin-1(2H)-yl)methyl)phenyl)acetamide] | 132 ± 2.3 | 68.4 | 86.2 | 
3 | TGF-β1: recombinant TGF-β1, key fibrogenic factor used to induce epithelial–mesenchymal transition and cell migration [reference compound] |  |  |  | cell migration OD value ([2]; TGF-β1 alone, OD value of the control is 1.0): about 1.7
4 | CC(=O)N(C)c1ccc(Cn2cc(C(F)(F)F)ccc2=O)cc1 [Compound 11a, N-Methyl-N-(4-((2-oxo-5-(trifluoromethyl)pyridin-1(2H)-yl)methyl)phenyl)acetamide] | 146 ± 5.5 | 67.9 | 78.5 | 
5 | CN1CCN(CC(=O)Nc2ccc(Cn3cc(C(F)(F)F)ccc3=O)cc2)CC1 [Compound 10a, 2-(4-Methylpiperazin-1-yl)-N-(4-((2-oxo-5-(trifluoromethyl)pyridin-1(2H)-yl)methyl)phenyl)acetamide] | 246.3 ± 1.8 | 66.5 | 87.7 | 
6 | CC(=O)N(C(C)=O)c1ccc(Cn2cc(C(F)(F)F)ccc2=O)cc1 [Compound 9b, N-Acetyl-N-(4-((2-oxo-5-(trifluoromethyl)pyridin-1(2H)-yl)methyl)phenyl)acetamide] | 87.5 ± 0.7 | 80.6 | 90.5 | solubility in water [3]: good solubility in water; IC50 [1, 10]: 87 µM; proliferation (fixed cell morphology) [1]: effectively inhibited; proliferation (fixed cell morphology) [4]: effectively inhibited; IC50 [4]: 48 µM
7 | CC(=O)N(C)c1ccc(Cn2cc(C)ccc2=O)cc1 [Compound 11b, N-Methyl-N-(4-((5-methyl-2-oxopyridin-1(2H)-yl)methyl)phenyl)acetamide] | 140 ± 9.8 | 66.7 | 79.4 | 
8 | Cc1ccc(=O)n(-c2ccccc2)c1 [pirfenidone, 5-methyl-1-phenyl-2[1H]-pyridone, reference compound] | > 1000 | 17.9 | 35.7 | IC50 [5]: 2750 µM; incidence of photo-sensitivity [6]: 51.7%
9 | CN1CCN(CC(=O)Nc2ccc(-n3cc(C(F)(F)F)ccc3=O)cc2)CC1 [Compound 5a, 2-(4-Methylpiperazin-1-yl)-N-(4-(2-oxo-5-(trifluoromethyl)pyridin-1(2H)-yl)phenyl)acetamide] | 341 ± 7.3 | 51.8 | 62.4 | 
10 | CC(=O)Nc1ccc(Cn2cc(C)ccc2=O)cc1 [Compound 9c, N-(4-((5-Methyl-2-oxopyridin-1(2H)-yl)methyl)phenyl)acetamide] | 113 ± 1.9 | 72.5 | 89 | 
11 | 1-Benzyl-5-(trifluoromethyl)pyridin-2(1H)-one [Compound 7a] |  |  |  | Inhibition% @ 0.5 mM ([1]; NIH3T3 cells, CCK8, 0.5 mM): 20.58%; Inhibition% @ 1 mM ([1]; NIH3T3 cells, CCK8, 1 mM): 40.95%; IC50 ([1]; NIH3T3 cells, averages ±SD of at least three determinations): > 500 µM
12 | CC(=O)N(C(C)=O)c1ccc(Cn2cc(C)ccc2=O)cc1 [Compound 9d, N-Acetyl-N-(4-((5-methyl-2-oxopyridin-1(2H)-yl)methyl)phenyl)acetamide] | 69.1 ± 2.7 | 88.4 | 98.7 | histopathology (H&E) of liver, kidney, heart, spleen [7]: no pathological abnormalities such as inflammation, injury and necrosis; expression of E-cadherin [8]: reversed after 9d treatment, higher than the control group; solubility in water [3]: good solubility in water; 3T3 cell migration (transwell) ([2]; 9d 50 μM): markedly inhibited; cell migration OD value ([2]; 9d + TGF-β1, OD value of the control is 1.0, TGF-β1 alone about 1.7): about 0.8; cell migration OD value ([2]; 9d alone, 50 μM, OD value of the control is 1.0): about 0.35; expression of α-SMA [9]: decreased; IC50 [1, 10]: 69 µM; proliferation (fixed cell morphology) [1]: effectively inhibited; times the anti-fibrosis activity of pirfenidone ([1]; relative to pirfenidone IC50 2.75 mM): more than 40 times; proliferation (fixed cell morphology) [4]: effectively inhibited; IC50 [4]: 35 µM
13 | CN(C)CC(=O)Nc1ccc(Cn2cc(C(F)(F)F)ccc2=O)cc1 [Compound 10d, 2-(Dimethylamino)-N-(4-((2-oxo-5-(trifluoromethyl)pyridin-1(2H)-yl)methyl)phenyl)acetamide] | 273.1 ± 1.5 | 52.4 | 71.3 | 
14 | CN(C)CC(=O)Nc1ccc(-n2cc(C(F)(F)F)ccc2=O)cc1 [Compound 5b, 2-(Dimethylamino)-N-(4-(2-oxo-5-(trifluoromethyl)pyridin-1(2H)-yl)phenyl)acetamide] | > 500 | 34.2 | 45.8 | 
15 | CC(=O)Nc1ccc(-n2cc(C)ccc2=O)cc1 [Compound 4b, N-(4-(5-Methyl-2-oxopyridin-1(2H)-yl)phenyl)acetamide] | > 1000 | 1.3 | 25.7 | 
16 | CC(=O)Nc1ccc(-n2cc(C(F)(F)F)ccc2=O)cc1 [Compound 4a, N-(4-(2-oxo-5-(Trifluoromethyl)pyridin-1(2H)-yl)phenyl)acetamide] | > 1000 | 10.4 | 32.6 | 
